Assay results published in ChEMBL document CHEMBL3352282, “Design and synthesis of novel azapeptide activators of apoptosis mediated by caspase-9 in cancer cells” (Bioorg Med Chem Lett, 2014).
Active and inactive are the calls of the source. The rule behind the calls is not given here.

Experiments:
[1] = system: MDA-MB-231; assay: Induction of cell death in serum starved human MDA-MB-231 cells at 50 uM after 16 hrs by trypan blue dye exclusion assay; format: functional
How it was run: (§1)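 Breast cancer line serum-starved 6 h, then exposed to compound (DMSO vehicle) for 16 h at a final 50 µM or 100 µM. Cells trypsinized, stained with Trypan blue and counted. Cell death expressed as percentage, relative to vehicle. Mean ± SEM of three independent experiments, paired comparison to DMSO control.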

[2] = system: MDA-MB-231; assay: Induction of apoptosis in serum starved human MDA-MB-231 cells assessed as caspase-3 activation at 50 uM after 16 hrs by Western blotting method; format: functional, cell-based
How it was run: (§2)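 MDA-MB-231 cells serum-starved 6 h, then exposed to DMSO vehicle, etoposide, AVPI-NH₂ or analogs at one final concentration (50 or 100 µM, per line), harvested; caspase-3 and caspase-9 activation assessed by Western blotting. Quantification as mean ± SEM of three independent experiments.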

[3] = system: MDA-MB-231; assay: Induction of apoptosis in serum starved human MDA-MB-231 cells assessed as caspase-9 activation at 50 uM after 16 hrs by Western blotting method; format: functional, cell-based; how it was run: as §2
[4] = system: MDA-MB-231; assay: Induction of cell death in serum starved human MDA-MB-231 cells at 100 uM after 16 hrs by trypan blue dye exclusion assay; format: functional; how it was run: as §1
[5] = system: MDA-MB-231; assay: Induction of apoptosis in serum starved human MDA-MB-231 cells assessed as caspase-3 activation at 100 uM after 16 hrs by Western blotting method; format: functional, cell-based; how it was run: as §2
[6] = system: MDA-MB-231; assay: Induction of apoptosis in serum starved human MDA-MB-231 cells assessed as caspase-9 activation at 100 uM after 16 hrs by Western blotting method; format: functional, cell-based; how it was run: as §2
[7] = system: MDA-MB-231; assay: Induction of apoptosis in serum starved human MDA-MB-231 cells assessed as caspase-9 activation after 16 hrs by Western blotting method; format: functional, cell-based; details: MDA-MB-231, 16 h
How it was run: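 MDA-MB-231 cells serum-starved 6 h, treated 16 h across a concentration series (about 12.5–125 µM), harvested; total and cleaved caspase-9 immunoblotted and quantified. Mean ± SEM of two independent experiments; significance versus paired DMSO condition.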

| SMILES | Activity [1] | Activity [2] | Activity [3] | Activity [4] [%] | Activity [5] | Activity [6] | EC50 [7] [µM] |
| --- | --- | --- | --- | --- | --- | --- | --- |
| COc1cc([C@@H]2c3cc4c(cc3[C@@H](O[C@@H]3O[C@@H]5CO[C@@H](C)O[C@H]5[C@H](O)[C@H]3O)[C@H]3COC(=O)[C@H]23)OCO4)cc(OC)c1O [ETOPOSIDE] | 50% | Active | inactive |  |  |  |  |
| C=CCN(NC(=O)[C@H](C)N)C(=O)N1CCC[C@H]1C(=O)NC(c1ccccc1)c1ccccc1 | inactive |  |  | 50 | Active | Active |  |
| C#CCN(NC(=O)[C@H](C)N)C(=O)N1CCC[C@H]1C(=O)NC(c1ccccc1)c1ccccc1 | inactive |  |  | 50 | Active | Active |  |
| C[C@H](N)C(=O)NNC(=O)N1CCC[C@H]1C(=O)NC(c1ccccc1)c1ccccc1 | Active |  |  | 50 | Active | Active | 73.4 |
| C[C@H](N)C(=O)NN(Cc1ccccc1)C(=O)N1CCC[C@H]1C(=O)NC(c1ccccc1)c1ccccc1 | Active | Active | Active | 50 | Active | Active | 50.2 |
| C[C@H](N)C(=O)NN(C)C(=O)N1CCC[C@H]1C(=O)NC(c1ccccc1)c1ccccc1 | Active |  |  | 50 | Active | Active |  |
